Experimental data taken from ChEMBL document CHEMBL4196066, “Design and synthesis of furyl/thineyl pyrroloquinolones based on natural alkaloid perlolyrine, lead to the discovery of potent and selective PDE5 inhibitors” (Eur J Med Chem, 2018).

Experiments:
Homo sapiens [1] = species on record: Homo sapiens; test: Selectivity ratio of IC50 for N-terminal GST-tagged full length recombinant human PDE6C to IC50 for N-terminal GST-tagged full length recombinant human PDE5A1 catalytic domain
[2] = AUC (0 to 24 hrs) in Wistar rat at 15 mg/kg, po; type: ADME, organism-based; set-up: time < 24 hr, dose 15 mg/kg, route oral; conditions: in vivo
In short: (§1)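 Male Wistar rats (228−249 g) fasted 12 h, dosed orally in 0.5% methylcellulose. Blood drawn at 0, 0.5, 1, 1.5, 2, 4, 6, 12 and 24 h; plasma separated by centrifugation at 4 °C, stored at −80 °C, drug measured by LC–MS/MS, and PK parameters computed from the concentration–time data.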

Homo sapiens [3] = species on record: Homo sapiens; test: Selectivity ratio of IC50 for N-terminal GST-tagged full length recombinant human PDE1A to IC50 for N-terminal GST-tagged full length recombinant human PDE5A1 catalytic domain
[4] = Oral bioavailability in Wistar rat at 15 mg/kg; type: ADME, organism-based; conditions: in vivo
Rattus norvegicus [5] = test: Volume of distribution at steady state in Wistar rat at 15 mg/kg, po; type: ADME, organism-based; conditions: in vivo
[6] = MRT in Wistar rat at 2 mg/kg, iv; type: ADME, organism-based; conditions: in vivo
[7] = Clearance in Wistar rat at 2 mg/kg, iv; type: ADME, organism-based; conditions: in vivo
[8] = molecular target: Cone cGMP-specific 3',5'-cyclic phosphodiesterase subunit alpha' (Homo sapiens, UniProt P51160); test: Inhibition of N-terminal GST-tagged full length recombinant human PDE6C expressed in Baculovirus infected Sf9 insect cells using […] as substrate after 1 hr by fluorescence polarization assay
Sequence of Cone cGMP-specific 3',5'-cyclic phosphodiesterase subunit alpha' (P51160 whole entry): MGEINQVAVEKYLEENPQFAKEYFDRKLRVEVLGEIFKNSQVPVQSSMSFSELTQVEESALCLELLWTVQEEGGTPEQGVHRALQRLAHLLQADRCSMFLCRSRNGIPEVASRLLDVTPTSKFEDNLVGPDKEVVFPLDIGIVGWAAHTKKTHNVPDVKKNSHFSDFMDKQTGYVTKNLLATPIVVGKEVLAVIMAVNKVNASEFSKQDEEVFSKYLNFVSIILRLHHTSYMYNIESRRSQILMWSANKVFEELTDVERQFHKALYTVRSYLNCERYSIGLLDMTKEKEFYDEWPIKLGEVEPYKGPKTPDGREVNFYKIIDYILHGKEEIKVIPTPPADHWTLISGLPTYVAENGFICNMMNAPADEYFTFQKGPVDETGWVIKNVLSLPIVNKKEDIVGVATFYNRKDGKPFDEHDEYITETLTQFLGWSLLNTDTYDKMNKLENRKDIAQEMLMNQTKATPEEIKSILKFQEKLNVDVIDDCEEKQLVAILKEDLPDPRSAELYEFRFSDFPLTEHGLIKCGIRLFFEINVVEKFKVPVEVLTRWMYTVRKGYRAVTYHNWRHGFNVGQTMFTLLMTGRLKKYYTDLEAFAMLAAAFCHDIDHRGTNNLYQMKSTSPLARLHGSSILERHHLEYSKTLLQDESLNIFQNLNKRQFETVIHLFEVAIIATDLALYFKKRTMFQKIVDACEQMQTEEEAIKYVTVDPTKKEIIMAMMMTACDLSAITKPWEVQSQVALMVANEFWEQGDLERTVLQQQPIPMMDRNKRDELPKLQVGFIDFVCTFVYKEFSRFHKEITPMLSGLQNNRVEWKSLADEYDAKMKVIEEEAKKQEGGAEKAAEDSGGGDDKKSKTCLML

[9] = MRT in Wistar rat at 15 mg/kg, po; type: ADME, organism-based; conditions: in vivo
[10] = molecular target: cGMP-dependent 3',5'-cyclic phosphodiesterase (Homo sapiens) (UniProt O00408); test: Inhibition of N-terminal FLAG-tagged human PDE2A1 (2 to 941 residues) expressed in Baculovirus infected Sf9 insect cells at 250 uM using FAM-cAMP as substrate after 1 hr by fluorescence polarization assay relative to control
Sequence of cGMP-dependent 3',5'-cyclic phosphodiesterase (Homo sapiens) (O00408 whole entry, the tested form may be a part): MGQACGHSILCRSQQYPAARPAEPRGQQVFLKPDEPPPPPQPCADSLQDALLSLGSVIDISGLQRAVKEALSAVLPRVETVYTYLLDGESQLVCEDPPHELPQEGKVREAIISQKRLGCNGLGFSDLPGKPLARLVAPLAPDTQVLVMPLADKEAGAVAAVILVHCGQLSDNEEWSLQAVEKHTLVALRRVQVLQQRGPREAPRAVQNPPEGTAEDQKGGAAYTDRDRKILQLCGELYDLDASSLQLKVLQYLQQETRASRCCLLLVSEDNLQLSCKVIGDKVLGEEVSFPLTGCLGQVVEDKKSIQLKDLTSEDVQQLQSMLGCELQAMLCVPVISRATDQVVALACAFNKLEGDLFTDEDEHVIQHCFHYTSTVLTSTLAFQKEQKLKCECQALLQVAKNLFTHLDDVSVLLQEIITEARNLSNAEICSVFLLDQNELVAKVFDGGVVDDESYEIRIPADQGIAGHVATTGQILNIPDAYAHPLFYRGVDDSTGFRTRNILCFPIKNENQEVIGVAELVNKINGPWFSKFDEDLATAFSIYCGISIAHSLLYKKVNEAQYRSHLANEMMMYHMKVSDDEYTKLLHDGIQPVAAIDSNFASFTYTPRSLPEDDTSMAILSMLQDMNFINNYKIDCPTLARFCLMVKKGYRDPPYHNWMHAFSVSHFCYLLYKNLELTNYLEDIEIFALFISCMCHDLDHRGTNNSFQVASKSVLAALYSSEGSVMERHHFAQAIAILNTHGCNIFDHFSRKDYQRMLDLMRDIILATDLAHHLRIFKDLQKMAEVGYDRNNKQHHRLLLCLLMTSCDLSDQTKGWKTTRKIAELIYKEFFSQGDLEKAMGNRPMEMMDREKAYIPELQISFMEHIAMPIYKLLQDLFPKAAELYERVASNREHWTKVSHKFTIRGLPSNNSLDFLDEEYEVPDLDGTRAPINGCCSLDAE

[11] = molecular target: cGMP-dependent 3',5'-cyclic phosphodiesterase (Homo sapiens) (UniProt O00408); test: Inhibition of N-terminal FLAG-tagged human PDE2A1 (2 to 941 residues) expressed in Baculovirus infected Sf9 insect cells at 8 uM using FAM-cAMP as substrate after 1 hr by fluorescence polarization assay relative to control
[12] = molecular target: Dual 3',5'-cyclic-AMP and -GMP phosphodiesterase 11A (Homo sapiens, UniProt Q9HCR9); test: Inhibition of N-terminal GST-tagged full length recombinant human PDE11A expressed in Baculovirus infected Sf9 insect cells using FAM-cAMP as substrate after 1 hr by fluorescence polarization assay
Sequence of Dual 3',5'-cyclic-AMP and -GMP phosphodiesterase 11A (Q9HCR9 whole entry): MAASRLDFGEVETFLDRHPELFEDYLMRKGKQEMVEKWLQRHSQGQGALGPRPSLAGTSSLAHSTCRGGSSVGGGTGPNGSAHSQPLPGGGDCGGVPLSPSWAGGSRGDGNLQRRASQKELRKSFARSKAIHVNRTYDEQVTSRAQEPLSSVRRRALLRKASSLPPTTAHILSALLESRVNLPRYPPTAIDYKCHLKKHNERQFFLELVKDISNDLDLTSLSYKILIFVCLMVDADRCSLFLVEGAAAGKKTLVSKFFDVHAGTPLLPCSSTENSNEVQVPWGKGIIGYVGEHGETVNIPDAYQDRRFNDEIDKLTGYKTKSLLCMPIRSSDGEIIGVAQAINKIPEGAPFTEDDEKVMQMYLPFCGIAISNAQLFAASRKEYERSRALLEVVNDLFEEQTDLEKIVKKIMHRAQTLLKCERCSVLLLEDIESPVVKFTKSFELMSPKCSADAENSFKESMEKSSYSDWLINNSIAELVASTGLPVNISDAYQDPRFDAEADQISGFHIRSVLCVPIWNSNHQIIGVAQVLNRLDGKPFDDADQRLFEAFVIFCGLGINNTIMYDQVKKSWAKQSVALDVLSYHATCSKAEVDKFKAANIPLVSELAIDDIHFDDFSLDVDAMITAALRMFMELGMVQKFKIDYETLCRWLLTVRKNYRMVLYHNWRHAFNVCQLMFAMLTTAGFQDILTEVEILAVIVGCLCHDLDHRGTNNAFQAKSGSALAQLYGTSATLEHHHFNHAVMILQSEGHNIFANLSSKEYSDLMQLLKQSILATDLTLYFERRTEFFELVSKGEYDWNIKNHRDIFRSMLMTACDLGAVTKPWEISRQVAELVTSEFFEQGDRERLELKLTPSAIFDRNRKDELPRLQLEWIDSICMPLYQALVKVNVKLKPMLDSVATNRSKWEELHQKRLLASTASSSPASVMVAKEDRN

[13] = molecular target: 3',5'-cyclic-AMP phosphodiesterase 4A (Homo sapiens) (UniProt P27815); test: Inhibition of N-terminal GST-tagged full length recombinant human PDE4A1A expressed in Baculovirus infected Sf9 insect cells at 1.5 uM using FAM-cAMP as substrate after 1 hr by fluorescence polarization assay relative to control
Sequence of 3',5'-cyclic-AMP phosphodiesterase 4A (Homo sapiens) (P27815 whole entry, the tested form may be a part): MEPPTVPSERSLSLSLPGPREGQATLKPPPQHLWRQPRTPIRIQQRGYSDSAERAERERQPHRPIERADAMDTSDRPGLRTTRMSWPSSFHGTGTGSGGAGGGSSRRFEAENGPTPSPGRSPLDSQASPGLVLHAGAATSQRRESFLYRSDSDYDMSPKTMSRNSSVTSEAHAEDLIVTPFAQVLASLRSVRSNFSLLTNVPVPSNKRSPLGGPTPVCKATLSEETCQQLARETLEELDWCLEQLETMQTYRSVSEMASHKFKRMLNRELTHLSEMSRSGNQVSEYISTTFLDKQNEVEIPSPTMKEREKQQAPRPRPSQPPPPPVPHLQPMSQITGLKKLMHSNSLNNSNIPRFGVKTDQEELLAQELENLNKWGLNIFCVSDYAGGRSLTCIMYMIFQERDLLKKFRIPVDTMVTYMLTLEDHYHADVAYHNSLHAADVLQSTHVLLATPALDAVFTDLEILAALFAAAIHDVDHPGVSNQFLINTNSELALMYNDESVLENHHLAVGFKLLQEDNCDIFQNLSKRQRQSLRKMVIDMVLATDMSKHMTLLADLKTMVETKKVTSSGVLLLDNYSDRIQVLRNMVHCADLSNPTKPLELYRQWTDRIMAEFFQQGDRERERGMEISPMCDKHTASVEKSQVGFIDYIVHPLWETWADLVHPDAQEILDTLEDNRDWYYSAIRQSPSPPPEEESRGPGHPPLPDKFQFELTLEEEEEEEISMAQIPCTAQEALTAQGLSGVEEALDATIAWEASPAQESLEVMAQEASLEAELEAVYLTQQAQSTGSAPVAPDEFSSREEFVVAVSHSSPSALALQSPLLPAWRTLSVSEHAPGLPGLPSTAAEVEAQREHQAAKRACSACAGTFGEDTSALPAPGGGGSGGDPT

[14] = molecular target: cGMP-specific 3',5'-cyclic phosphodiesterase (Homo sapiens, UniProt O76074); test: Inhibition of N-terminal GST-tagged full length recombinant human PDE5A1 catalytic domain expressed in Baculovirus infected Sf9 insect cells using FAM-cGMP as substrate after 1 hr by fluorescence polarization assay
Thoracic aorta = test: Vasorelaxant activity in norepinephrine-pretreated New Zealand rabbit thoracic aorta assessed as increase in aortic relaxation at 1 uM measured after 15 mins relative to control; type: functional, Oryctolagus cuniculus; set-up: scale not given: the % may be the effect or the level left
In short: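 Thoracic aortic rings from New Zealand white rabbits were held in Krebs buffer at 2 g resting tension (0%) and equilibrated 2 h. Rings were contracted to maximum with 1 µM norepinephrine (100%). Compounds were added cumulatively at 15 min intervals, with tension recorded 15 min after each dose. Relaxation % = (max − recorded)/(max − 2 g) × 100; n = 1–2 rings.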

Homo sapiens [15] = species on record: Homo sapiens; test: Selectivity ratio of IC50 for N-terminal FLAG-tagged human PDE2A1 (2 to 941 residues) to IC50 for N-terminal GST-tagged full length recombinant human PDE5A1 catalytic domain
Homo sapiens [16] = species on record: Homo sapiens; test: Selectivity ratio of IC50 for N-terminal GST-tagged full length recombinant human PDE4A1A to IC50 for N-terminal GST-tagged full length recombinant human PDE5A1 catalytic domain
[17] = Tmax in Wistar rat at 2 mg/kg, iv; type: ADME, organism-based; conditions: in vivo
[18] = Half life in Wistar rat at 2 mg/kg, iv; type: ADME, organism-based; conditions: in vivo
Rattus norvegicus [19] = test: (§2) AUC (0 to infinity) in Wistar rat at 15 mg/kg, po; type: ADME, organism-based; set-up: dose 15 mg/kg, route oral, time infinity; conditions: in vivo; in short: as §1
[20] = Volume of distribution at steady state in Wistar rat at 2 mg/kg, iv; type: ADME, organism-based; conditions: in vivo, read-out: Vdss
[21] = molecular target: cGMP-inhibited 3',5'-cyclic phosphodiesterase 3B (Homo sapiens) (UniProt Q13370); test: Inhibition of N-terminal GST-tagged recombinant human PDE3B (592 end residues) expressed in Baculovirus infected Sf9 insect cells at 8 uM using FAM-cAMP as substrate after 1 hr by fluorescence polarization assay relative to control
[22] = AUC (0 to 24 hrs) in Wistar rat at 2 mg/kg, iv; type: ADME, organism-based; set-up: time < 24 hr, dose 2 mg/kg, route intravenous; conditions: in vivo
[23] = Cmax in Wistar rat at 2 mg/kg, iv; type: ADME, organism-based; set-up: dose 2 mg/kg, route intravenous; conditions: in vivo
[24] = Cmax in Wistar rat at 15 mg/kg, po; type: ADME, organism-based; set-up: dose 15 mg/kg, route oral; conditions: in vivo
[25] = Half life in Wistar rat at 15 mg/kg, po; type: ADME, organism-based; conditions: in vivo
[26] = Tmax in Wistar rat at 15 mg/kg, po; type: ADME, organism-based; conditions: in vivo
Oryctolagus cuniculus = test: Vasorelaxant activity in iv dosed New Zealand rabbit assessed as induction of ICP change in response to electrically pelvic nerve stimulation administered as bolus dose; type: functional
[27] = AUC (0 to infinity) in Wistar rat at 2 mg/kg, iv; type: ADME, organism-based; set-up: dose 2 mg/kg, route intravenous, time infinity; conditions: in vivo
[28] = molecular target: Dual specificity calcium/calmodulin-dependent 3',5'-cyclic nucleotide phosphodiesterase 1A (Homo sapiens) (UniProt P54750); test: Inhibition of N-terminal GST-tagged full length recombinant human PDE1A expressed in Baculovirus infected Sf9 insect cells at 8 uM using FAM-cAMP as substrate after 1 hr by fluorescence polarization assay relative to control
Sequence of Dual specificity calcium/calmodulin-dependent 3',5'-cyclic nucleotide phosphodiesterase 1A (Homo sapiens) (P54750 whole entry, the tested form may be a part): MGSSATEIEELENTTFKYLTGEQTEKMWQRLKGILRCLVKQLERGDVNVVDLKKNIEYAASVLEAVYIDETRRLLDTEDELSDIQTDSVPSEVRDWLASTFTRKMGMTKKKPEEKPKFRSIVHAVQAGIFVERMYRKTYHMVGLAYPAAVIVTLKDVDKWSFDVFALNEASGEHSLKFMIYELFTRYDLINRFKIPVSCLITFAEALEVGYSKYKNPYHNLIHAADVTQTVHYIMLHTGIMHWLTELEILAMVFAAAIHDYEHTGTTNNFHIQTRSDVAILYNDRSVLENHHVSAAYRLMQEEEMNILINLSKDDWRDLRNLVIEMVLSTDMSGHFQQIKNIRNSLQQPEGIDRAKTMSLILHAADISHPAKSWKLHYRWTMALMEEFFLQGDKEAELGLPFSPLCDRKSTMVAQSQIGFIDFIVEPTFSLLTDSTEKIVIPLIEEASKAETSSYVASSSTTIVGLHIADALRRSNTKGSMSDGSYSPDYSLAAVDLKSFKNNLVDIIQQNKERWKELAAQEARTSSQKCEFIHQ

Homo sapiens [29] = species on record: Homo sapiens; test: Selectivity ratio of IC50 for N-terminal GST-tagged recombinant human PDE3B (592 end residues) to IC50 for N-terminal GST-tagged full length recombinant human PDE5A1 catalytic domain
Homo sapiens [30] = species on record: Homo sapiens; test: Selectivity ratio of IC50 for N-terminal GST-tagged full length recombinant human PDE11A to IC50 for N-terminal GST-tagged full length recombinant human PDE5A1 catalytic domain
[31] = molecular target: cGMP-inhibited 3',5'-cyclic phosphodiesterase 3B (Homo sapiens) (UniProt Q13370); test: Inhibition of N-terminal GST-tagged recombinant human PDE3B (592 end residues) expressed in Baculovirus infected Sf9 insect cells at 6 uM using FAM-cAMP as substrate after 1 hr by fluorescence polarization assay relative to control
[32] = molecular target: Dual specificity calcium/calmodulin-dependent 3',5'-cyclic nucleotide phosphodiesterase 1A (Homo sapiens) (UniProt P54750); test: Inhibition of N-terminal GST-tagged full length recombinant human PDE1A expressed in Baculovirus infected Sf9 insect cells at 6 uM using FAM-cAMP as substrate after 1 hr by fluorescence polarization assay relative to control
[33] = Clearance in Wistar rat at 15 mg/kg, po; type: ADME, organism-based; conditions: in vivo
[34] = molecular target: 3',5'-cyclic-AMP phosphodiesterase 4A (Homo sapiens) (UniProt P27815); test: Inhibition of N-terminal GST-tagged full length recombinant human PDE4A1A expressed in Baculovirus infected Sf9 insect cells at 1 uM using FAM-cAMP as substrate after 1 hr by fluorescence polarization assay relative to control
[35] = as §2; type: ADME, organism-based; set-up: dose 15 mg/kg, route oral, time infinity; conditions: Wistar, in vivo; in short: as §1
[36] = molecular target: cGMP-dependent 3',5'-cyclic phosphodiesterase (Homo sapiens) (UniProt O00408); test: Inhibition of N-terminal FLAG-tagged human PDE2A1 (2 to 941 residues) expressed in Baculovirus infected Sf9 insect cells at 6 uM using FAM-cAMP as substrate after 1 hr by fluorescence polarization assay relative to control

Ratio IC50 (Homo sapiens [1])	AUC(0-t) at 24 h [2]	Ratio IC50 (Homo sapiens [3])	bioavailability [4]	Vdss (Rattus norvegicus [5])	MRT [6]	clearance [7]	IC50 [8]	MRT [9]	IC50 [12]	IC50 [14]	Ratio IC50 (Homo sapiens [15])	Ratio IC50 (Homo sapiens [16])	Tmax [17]	half-life [18]	Vd [20]	AUC(0-t) at 24 h [22]	Cmax [23]	Cmax [24]	Compound	Activity (Thoracic aorta)	also measured
2.5	225 ng·h/mL	> 10000	24.7%	181.3 L/kg	2.9 h	287 mL/min/kg	1.2 nM	6.7 h	2.7 nM	0.52 nM	> 10000	> 2500	6 min	1.9 h	72.7 L/kg	121 ng·h/mL	308 ng/mL	27.5 ng/mL	CCc1ccc([C@@H]2c3[nH]c4ccccc4c(=O)c3CN2c2ncc(-c3ccccn3)cn2)s1	>90%	inhibition [10]: 81%; inhibition [11]: 39%; inhibition [13]: 10%; AUC (Rattus norvegicus [19]): 231.9 ng·h/mL; inhibition [21]: 7%; half-life [25]: 4.3 h; Tmax [26]: 2.8 h; ED50 (Oryctolagus cuniculus): 0.0217 mg/kg; AUC(0-inf) [27]: 125 ng·h/mL; inhibition [28]: 9.5%; Ratio IC50 (Homo sapiens [29]): > 10000; Ratio IC50 (Homo sapiens [30]): 5.2
3.9	312 ng·h/mL	> 10000	66.3%	420.9 L/kg	3.1 h	533 mL/min/kg	1.5 nM	9.4 h	5.1 nM	0.39 nM	> 10000	> 2500	6 min	2.9 h	124 L/kg	67.9 ng·h/mL	89.2 ng/mL	46.9 ng/mL	CCc1ccc([C@@H]2c3[nH]c4ccccc4c(=O)c3CN2c2ncc(-c3ccccn3)cn2)o1	>90%	inhibition [31]: 9.5%; inhibition [32]: 6%; CL/F [33]: 550 mL/min/kg; inhibition [34]: 18%; AUC(0-inf) [35]: 344 ng·h/mL; half-life [25]: 7.8 h; Tmax [26]: 1.3 h; ED50 (Oryctolagus cuniculus): 0.0242 mg/kg; AUC(0-inf) [27]: 69.3 ng·h/mL; inhibition [36]: 49%; Ratio IC50 (Homo sapiens [29]): > 10000; Ratio IC50 (Homo sapiens [30]): 13.1
